Experimental data: ChEMBL document CHEMBL4376878, “Potent Thiophene Antagonists of Human Complement C3a Receptor with Anti-Inflammatory Activity” (J Med Chem, 2020)
Active and inactive are the calls of the source. The calls are words filed in the database; no cut-off is given here. Residues, ends and D or L forms follow the SMILES beside them.

Assays:
[1] = biological target: T1, C3a anaphylatoxin chemotactic receptor (Homo sapiens) (UniProt Q16581); test: Displacement of Eu-DTPA-C3a from Galpha16-coupled C3a receptor (unknown origin) expressed in HEK293 cells measured after 60 mins by time-resolved fluorescence assay; format: cell-based
T1 sequence (whole entry): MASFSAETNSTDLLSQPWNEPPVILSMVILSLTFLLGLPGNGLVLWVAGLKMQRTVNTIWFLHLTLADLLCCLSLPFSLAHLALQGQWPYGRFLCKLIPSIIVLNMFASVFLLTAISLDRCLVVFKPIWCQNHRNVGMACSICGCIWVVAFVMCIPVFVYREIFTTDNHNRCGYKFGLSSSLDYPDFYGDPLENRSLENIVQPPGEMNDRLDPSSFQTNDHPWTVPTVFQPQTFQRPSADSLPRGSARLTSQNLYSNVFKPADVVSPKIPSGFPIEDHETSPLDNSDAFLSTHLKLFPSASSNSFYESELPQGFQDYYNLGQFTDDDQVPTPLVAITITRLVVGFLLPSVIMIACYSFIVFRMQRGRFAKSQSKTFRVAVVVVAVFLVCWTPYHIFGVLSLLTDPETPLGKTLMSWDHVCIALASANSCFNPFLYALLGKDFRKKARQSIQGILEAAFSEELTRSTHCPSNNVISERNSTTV

[2] = AUC (0 to 8 hrs) in Wistar rat at 10 mg/kg, po by LC-MS/MS analysis; format: ADME, organism-based; design: dose 10 mg/kg, time < 8 hr, route oral; details: in vivo
Procedure, shortened: (§1)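 Male Wistar rats with jugular vein catheter, fasted overnight; dosed p.o. by gavage in olive oil or i.v. via catheter in 50% DMSO. Blood drawn from conscious unrestrained rats 5 min before dosing, then 5, 15, 30 min and 1–8 h after. Volume replaced with heparinized saline. Rats fed after 4 h sample. n = 3 per route.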

[3] = biological target: T2, C3a anaphylatoxin chemotactic receptor (Homo sapiens, UniProt Q16581); test: (§2) Antagonist activity at C3a receptor in human MDM cells assessed as inhibition of C3a-induced intracellular calcium release preincubated for 30 mins followed by C3a addition and measured at 1 sec interval for => 200 secs by Fluo-3 AM dye-based FLIPR assay; format: functional, cell-based
T2 sequence (Q16581 whole entry): T1 sequence (whole entry)
Procedure, shortened: (§3)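 Macrophages were derived from CD14⁺ monocytes (M-CSF, 7 days) and dye-loaded with 4 μM Fluo-3 AM for 1 h at 37 °C in HBSS/probenecid/HEPES, pH 7.4. Antagonist was preincubated for 30 min at 37 °C before addition of synthetic full-length human C3a (100 nM). FLIPR fluorescence was read at ex 495/em 520 nm. Percent response was plotted against log concentration; n ≥ 3.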

Rattus norvegicus [4] = test: Antiinflammatory activity in Wistar rat model of BR103-induced paw edema assessed as reduction in hind paw swelling at 30 mg/kg, po administered via gavage pretreated for 4 hrs followed by BR103 challenge and measured after 30 mins by digital caliper method relative to control; format: functional; design: scale not given: the % may be the effect or the level left
Procedure, shortened: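 For duration of action, antagonist was given at 30 mg/kg by oral gavage in olive oil at 1, 2, 4, 6, 8 or 12 h before intraplantar BR103 (350 μg/paw) in male Wistar rats. Controls received olive oil 2 h before challenge. Paw thickness and width were measured with calipers at 0 and 0.5 h; n = 3 per group.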

[5] = AUC (0 to 8 hrs) in Wistar rat at 0.5 mg/kg, iv by LC-MS/MS analysis; format: ADME, organism-based; design: time < 8 hr, dose 0.5 mg/kg, route intravenous; details: in vivo; procedure, shortened: as §1
[6] = biological target: T1, C3a anaphylatoxin chemotactic receptor (Homo sapiens); test: Potency index, ratio of SB290157 IC50 to test compound IC50 for antagonist activity at C3a receptor in human LAD2 cells assessed as inhibition of C3a-induced beta-hexosaminidase release; format: cell-based
[7] = biological target: T3, C5a anaphylatoxin chemotactic receptor 1 (Homo sapiens) (UniProt P21730); test: Antagonist activity at C5a receptor in human MDM cells assessed as inhibition of C5a-induced intracellular calcium release preincubated for 30 mins followed by C5a addition and measured at 1 sec interval for => 200 secs by Fluo-3 AM dye-based FLIPR assay; format: functional, cell-based
T3 sequence (whole entry): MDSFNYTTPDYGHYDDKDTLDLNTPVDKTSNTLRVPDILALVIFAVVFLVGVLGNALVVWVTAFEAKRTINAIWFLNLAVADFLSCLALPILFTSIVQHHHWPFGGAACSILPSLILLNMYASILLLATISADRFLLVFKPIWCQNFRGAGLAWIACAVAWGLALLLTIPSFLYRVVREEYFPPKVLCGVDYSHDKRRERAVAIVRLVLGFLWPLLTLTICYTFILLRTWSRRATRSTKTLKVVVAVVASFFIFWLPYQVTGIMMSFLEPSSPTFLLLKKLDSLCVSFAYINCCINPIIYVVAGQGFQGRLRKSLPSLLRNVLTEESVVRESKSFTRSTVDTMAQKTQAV
Procedure, shortened: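 HMDMs from CD14+ monocytes after 7 days in M-CSF; 5 × 10⁴ cells/well seeded overnight. Cells loaded 1 h at 37 °C with 4 μM Fluo-3 AM, then washed into HBSS with 2.5 mM probenecid and 20 mM HEPES, pH 7.4. Antagonist preincubated 30 min at 37 °C before C5a. Fluorescence (ex 495/em 520 nm) read every 1 s for ≥200 s.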

[8] = biological target: T1, C3a anaphylatoxin chemotactic receptor (Homo sapiens); test: Potency index, ratio of SB290157 IC50 to test compound IC50 for antagonist activity at C3a receptor in human MDM cells; format: cell-based
[9] = biological target: T2, C3a anaphylatoxin chemotactic receptor; test: Partial agonist activity at C3a receptor in human MDM cells assessed as induction of intracellular calcium release at higher concentration measured at 1 sec interval for => 200 secs by Fluo-3 AM dye-based FLIPR assay relative to control; format: cell-based
Procedure, shortened: (§4)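 HMDMs were differentiated from CD14⁺ monocytes with M-CSF (100 ng/mL) for 7 days and seeded overnight at 5 × 10⁴ cells/well. Cells were loaded with 4 μM Fluo-3 AM for 1 h at 37 °C, then placed in HBSS with 2.5 mM probenecid and 20 mM HEPES, pH 7.4. Agonist was added on FLIPR and read at ex 495/em 520 nm. EC50 is relative to the maximum from 1 μM C3a; n ≥ 3.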

[10] = Volume of distribution in Wistar rat at 0.5 mg/kg, iv by LC-MS/MS analysis; format: ADME, organism-based; details: in vivo; procedure, shortened: as §1
[11] = biological target: T1, C3a anaphylatoxin chemotactic receptor (Homo sapiens); test: (§5) Antagonist at C3a receptor in human LAD2 cells assessed as inhibition of C3a-induced beta-hexosaminidase release preincubated for 30 mins followed by C3a addition; format: cell-based
Procedure, shortened: (§6)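 LAD2 mast cells grown with SCF, 1 × 10⁴ cells/well seeded overnight and presensitized overnight with IgE (100 ng/mL). Compounds preincubated 30 min at 37 °C in 0.1 M HEPES pH 7.4, then C3a added and β-hexosaminidase release measured. IC50 is concentration inhibiting 50% of release induced by 100 nM C3a; n ≥ 3.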

[12] = biological target: T2, C3a anaphylatoxin chemotactic receptor; test: as §5; format: cell-based; procedure, shortened: as §6
Rattus norvegicus [13] = test: Antiinflammatory activity in Wistar rat model of BR103-induced paw edema assessed as reduction in hind paw swelling at 10 mg/kg, po administered via gavage pretreated for 2 hrs followed by BR103 challenge and measured after 30 mins by digital caliper method relative to control; format: functional; design: scale not given: the % may be the effect or the level left
Procedure, shortened: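 Male Wistar rats were given antagonist at 10 mg/kg by oral gavage in olive oil 2 h before intraplantar BR103 (350 μg in 100 μL of 5% DMSO). Sham paws received vehicle; sham and control rats received olive oil only. Paw thickness and width were measured with digital calipers at 0, 0.5, 1 and 2 h after agonist; n = 3 per group.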

[14] = Stability of the compound in rat plasma at 1 mM measured after 4 hrs by LC-MS analysis; format: ADME, cell-free
Procedure, shortened: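 Compound added to rat plasma from 1 mM DMSO stock (stock concentration) and incubated at 37 °C. Samples taken at 0, 5, 15, 30, 60, 120 and 240 min, quenched in MeCN/H₂O 9:1, centrifuged and analyzed by LC-MS. Plasma activity checked with SLIGRL-NH₂.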

[15] = Cmax in Wistar rat at 10 mg/kg, po by LC-MS/MS analysis; format: ADME, organism-based; design: dose 10 mg/kg, route oral; details: in vivo; procedure, shortened: as §1
[16] = biological target: T2, C3a anaphylatoxin chemotactic receptor; test: Agonist activity at C3a receptor in human MDM cells assessed as induction of intracellular calcium release measured at 1 sec interval for => 200 secs by Fluo-3 AM dye-based FLIPR assay; format: cell-based; procedure, shortened: as §4
[17] = Clearance in Wistar rat at 0.5 mg/kg, iv by LC-MS/MS analysis; format: ADME, organism-based; details: in vivo; procedure, shortened: as §1
[18] = Tmax in Wistar rat at 10 mg/kg, po by LC-MS/MS analysis; format: ADME, organism-based; details: in vivo; procedure, shortened: as §1
[19] = Stability of the compound in rat liver microsomes assessed as compound degradation at 1 uM preincubated for 5 mins followed by NADPH addition and measured after 1 hr by LC-MS/MS analysis; format: ADME, Microsome; details: read-out: Drug degradation
Procedure, shortened: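 Compound at 1 μM in 100 mM phosphate buffer pH 7.4 with 0.1% DMSO was mixed with rat liver microsomes and preincubated 5 min at 37 °C before NADPH was added. Samples taken at 0, 5, 15, 30 and 60 min, quenched in MeCN/H₂O 9:1 and analyzed by LC-MS/MS. Microsome activity checked with SLIGRL-NH₂; n = 3.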

[20] = Elimination half-life in Wistar rat at 0.5 mg/kg, iv by LC-MS/MS analysis; format: ADME, organism-based; details: in vivo, read-out: beta t1/2; procedure, shortened: as §1
Rattus norvegicus [21] = test: Antiinflammatory activity in Wistar rat model of BR103-induced paw edema assessed as reduction in hind paw swelling at <30 mg/kg, po administered via gavage pretreated for 2 hrs followed by BR103 challenge and measured after 0.5 to 2 hrs by digital caliper method; format: functional, organism-based
[22] = biological target: T1, C3a anaphylatoxin chemotactic receptor (Homo sapiens); test: as §2; format: functional, cell-based; procedure, shortened: as §3
[23] = Elimination half-life in Wistar rat at 1 mg/kg, iv by LC-MS/MS analysis; format: ADME, organism-based; details: in vivo, read-out: beta t1/2; procedure, shortened: as §1
[24] = Clearance in Wistar rat at 1 mg/kg, iv by LC-MS/MS analysis; format: ADME, organism-based; details: in vivo; procedure, shortened: as §1
[25] = Volume of distribution in Wistar rat at 1 mg/kg, iv by LC-MS/MS analysis; format: ADME, organism-based; details: in vivo; procedure, shortened: as §1
[26] = AUC (0 to 8 hrs) in Wistar rat at 1 mg/kg, iv by LC-MS/MS analysis; format: ADME, organism-based; design: time < 8 hr, dose 1 mg/kg, route intravenous; details: in vivo; procedure, shortened: as §1
[27] = Stability of the compound in rat plasma at 1 mM measured after 10 mins by LC-MS analysis; format: ADME, cell-free; details: 1000 µM

N=C(N)NCCC[C@H](NC(=O)c1ccc(C(c2ccccc2)c2ccccc2)s1)C(=O)O
inhibition [1]: Dose-dependent effect
AUC(0-t) at 8 h [2]: 436 ng·h/mL
IC50 ([3]; read-out: IC50): 85 nM
Activity (Rattus norvegicus [4]): <=60%
AUC(0-t) at 8 h [5]: 811 ng·h/mL
Ratio IC50 [6]: 100
inhibition [7]: inactive
Ratio IC50 [8]: 15
Activity [9]: 30 to 80%
Vd [10]: 0.4 L
inhibition [11]: Dose-dependent effect
IC50 [12]: 4 nM
Activity (Rattus norvegicus [13]): 20%
Stability [14]: Stable
Cmax [15]: 91 ng/mL
EC50 ([16]; read-out: EC50): > 100000 nM
EC50 ([16]; read-out: pEC50 (converted)): > 100000 nM
clearance [17]: 10.3 mL/min/kg
Tmax [18]: 3.5 h
metabolised at 1 h, 1 µM [19]: 60%
half-life [20]: 0.533 h

N=C(N)NCCC[C@H](NC(=O)COCC(c1ccccc1)c1ccccc1)C(=O)O
IC50 ([3]; read-out: IC50): 1300 to 3800 nM
IC50 ([3]; read-out: pIC50 (converted)): 3980 nM
inhibition [11]: Dose-dependent effect
IC50 [12]: 540 nM
EC50 ([16]; read-out: EC50): > 100000 nM
EC50 ([16]; read-out: pEC50 (converted)): > 100000 nM
Activity (Rattus norvegicus [21]): inactive

Cc1cc(C(c2ccccc2)c2ccccc2)sc1C(=O)N[C@@H](CCCNC(=N)N)C(=O)O
AUC(0-t) at 8 h [2]: 90 ng·h/mL
inhibition [22]: Dose-dependent effect
IC50 ([3]; read-out: IC50): 7 nM
Ratio IC50 [6]: 100
inhibition [7]: inactive
half-life [23]: 0.75 h
clearance [24]: 18 mL/min/kg
Ratio IC50 [8]: 100
Vd [25]: 0.7 L
inhibition [11]: Dose-dependent effect
IC50 [12]: 2 nM
Activity (Rattus norvegicus [13]): 49%
Stability [14]: Stable
Cmax [15]: 23 ng/mL
EC50 ([16]; read-out: EC50): > 100000 nM
EC50 ([16]; read-out: pEC50 (converted)): > 100000 nM
Tmax [18]: 4 h
AUC(0-t) at 8 h [26]: 779 ng·h/mL
metabolised at 1 h, 1 µM [19]: 40%

CC(C)C[C@H](NC(=O)OC(C)(C)C)C(=O)N[C@@H](C)C(=O)N[C@@H](CCCNC(=N)N)C(=O)O (HELM PEPTIDE1{[CC(C)(C)OC(=O)[*:2]].L.A.R}$$$$V2.0)
Stability [27]: Unstable
